# Data taken from PubChem BioAssay AID1496 (Sanford-Burnham Center for Chemical Genomics, 2009).
# “And” between values parts separate entries of the source, which are not always exact repeats. Equal values may be shown once. Hit rate of the full screen: of about 220,000 compounds, about 990 (0.45%) were called active.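 How the source made its calls: active means inhibition over about 50% at 20 µM in the single-dose screen (limit read from the data); inactive means the rest.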 Many of the other results were omitted from the sample, so actives are more common in it than they were. The source holds several records for some structures; these can differ, active in one and inactive in another.
# Molecular target: Runt-related transcription factor 1 (Homo sapiens) + Core-binding factor subunit beta (Homo sapiens) (UniProt Q01196+Q13951)
# Assay: inhibitors of RUNX1 Runt–CBFb binding, primary screen, biochemical, FRET, Cerulean-Runt, Venus-CBFb, uHTS (AID 1496);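 further: 0% = DMSO wells and 100% = excess unlabeled CBFb competitor control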
# Conditions: Cerulean-Runt/Venus-CBFb FRET ratio 530/480, 1 h; at 20 µM; stronger effect = higher value
# Summary of the method: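 Measured by: fluorescence energy transfer, 422 nm excitation, 530/480 nm emission; test system: Cerulean-tagged RUNX1 Runt domain (FRET donor) fusion protein; buffer or medium: Tris pH 7.5 buffer with BSA; compound: one dose, 20 µM compound, 1% DMSO; times: two 1 h room-temperature incubations shielded from light; benchmarks: unlabeled CBFb 5 µM, positive control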
# Runt-related transcription factor 1 (Homo sapiens) + Core-binding factor subunit beta (Homo sapiens), sequence (Q01196 whole entry, looked up): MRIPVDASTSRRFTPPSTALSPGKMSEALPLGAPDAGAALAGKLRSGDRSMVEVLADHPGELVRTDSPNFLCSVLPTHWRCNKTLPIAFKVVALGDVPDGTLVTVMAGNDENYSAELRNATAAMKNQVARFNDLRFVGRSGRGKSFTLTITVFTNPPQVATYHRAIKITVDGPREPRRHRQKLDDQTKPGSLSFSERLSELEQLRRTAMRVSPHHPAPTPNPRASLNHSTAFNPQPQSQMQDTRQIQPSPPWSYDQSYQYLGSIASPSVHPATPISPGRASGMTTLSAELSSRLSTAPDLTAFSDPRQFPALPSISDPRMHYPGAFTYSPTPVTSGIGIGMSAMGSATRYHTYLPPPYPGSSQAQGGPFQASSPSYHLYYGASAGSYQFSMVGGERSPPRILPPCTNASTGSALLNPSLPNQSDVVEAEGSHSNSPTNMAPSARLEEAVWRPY
# Runt-related transcription factor 1 (Homo sapiens) + Core-binding factor subunit beta (Homo sapiens), sequence (Q13951 whole entry, looked up): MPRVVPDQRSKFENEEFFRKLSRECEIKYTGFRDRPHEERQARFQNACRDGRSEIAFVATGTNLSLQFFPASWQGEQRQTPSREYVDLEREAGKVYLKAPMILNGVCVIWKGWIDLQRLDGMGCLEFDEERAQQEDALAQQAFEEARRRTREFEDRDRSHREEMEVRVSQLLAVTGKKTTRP
row,SMILES,inhibition
1,CC(C)(C)OC(=O)c1c(N)n(CCCN2CCCC2=O)c2nc3ccccc3nc12,68.7% (active)
2,COc1ccc(C2C(C#N)=C(N)Oc3cc(N)ccc32)cc1OC (stereo not given),77.7% (active)
3,Cc1ccc(-n2c(N)c(C(=O)N3CCOCC3)sc2=S)c(C)c1,40.6% (inactive)
4,CCn1c(NC(=O)c2ccccc2)c(-c2cccs2)c(=O)c2ccccc21,-4.7% (inactive)
5,O=C(Cn1c(-c2ccccn2)nc2ccccc21)NCCN1CCOCC1,0.6% (inactive)
6,COc1cccc2sc(Nc3nc(C)c(C(C)=O)s3)nc12,66.3% (active)
7,O=C(CCN1c2ccccc2Sc2ccccc21)Nc1ccccc1,0.8% (inactive)
8,CCOC(=O)C1=C(N)N2C(=O)C(C)SC2=C(C(=O)OCC)C1c1cc(OC)c(OC)c(OC)c1 (stereo not given),-5% (inactive)
9,COc1ccc(Br)c2c1C(=O)CC2,-4% (inactive)
10,CCN1C(=O)/C(=C2/Sc3ccccc3N2CCCS(=O)(=O)O)SC1=S,44.8% (inactive) and 56.4% (active)
11,COc1ccc(CCn2c(=N)c(C(=O)NCc3ccco3)cc3c(=O)n4cccc(C)c4nc32)cc1,107% (active)
12,CCOc1ccccc1C1C(C(=O)OC)=CN(C)C=C1C(=O)OC,9.9% (inactive)
13,CCCN(CCC)S(=O)(=O)c1ccc(C(=O)N2CC3CCC(CC3)C2)cc1,-0.8% (inactive)
14,COc1ccc2cc1Oc1ccc(cc1)C[C@H]1c3cc(c(OC)cc3CCN1C)Oc1c(O)c(OC)cc3c1[C@H](C2)N(C)CC3,1.7% (inactive)
15,COCCCNC(=S)NC(=O)c1ccc([N+](=O)[O-])cc1,4.5% (inactive)
16,N#CC1=C(N)OC2=C(C(=O)CCC2)C1C1CC=CCC1 (stereo not given),-0.5% (inactive)
17,CCOc1ccc(-c2nc(N)ncc2-c2ccccc2OC)c(O)c1,-2.9% (inactive)
18,Brc1ccc(CSc2ccc(-c3ccco3)nn2)cc1,53.3% (active)
19,CCN(CC)CCn1c(N)c(S(=O)(=O)c2ccccc2)c2nc3ccccc3nc21,5.9% (inactive)
20,COc1ccc(C(=O)C2CCCN(C(=O)c3cnsn3)C2)c(C)c1 (stereo not given),-0.7% (inactive)
21,COc1ccc(CNC(=O)C(Cc2ccccc2)n2cccc2)cc1 (stereo not given),1.1% (inactive)
22,COc1cc(COCC(O)CN2CCN(Cc3ccc4c(c3)OCO4)CC2)cc(OC)c1OC (stereo not given),-1% (inactive)
23,COCCNC(=S)N1CCN(C)CC1,0.5% (inactive)
24,CC(=O)c1sc(NC(=O)CCCOc2ccccc2C)nc1C,0.4% (inactive)
25,CCCCN(CCCC)CC(O)Cn1c2ccccc2c(=O)c2ccccc21 (stereo not given),80.3% (active)
26,O=C(NCc1ccco1)C1CCCN(S(=O)(=O)c2ccccc2)C1 (stereo not given),-0.1% (inactive)
27,Cc1ccc(C(=O)OC(C)CN2CCOCC2)cc1 (stereo not given),1.3% (inactive)

row,SMILES,inhibition
1,CCOc1cccc(/C=N/N2C(=O)CSC2=S)c1O,51.1% (active)
2,O=C(Oc1ccccc1)Oc1ccc2c(c1)oc(=O)c1ccccc12,-1% (inactive)
3,CCOC(=O)N1CCN(C(=O)c2cc3c(ccc4ccccc43)oc2=O)CC1,2.5% (inactive)
4,Cc1c(Cc2ccccc2)c(=O)oc2cc(OCC(N)=O)ccc12,-0.8% (inactive)
5,CC(C)Cn1c(CCC(=O)O)ccc1-c1cccs1,65.6% (active)
6,CC(=O)Oc1ccc(NC(=O)CCC2CCCCC2)c(C(=O)O)c1,-13.2% (inactive)
7,CCc1c(C)nc2c(-c3ccccc3)c(C)nn2c1Nc1ccc(NC(C)=O)cc1,-2.4% (inactive)
8,CCC(=O)/C=C1\Sc2ccccc2N1CC,1.3% (inactive)
9,O=S(=O)(Nc1ccc(OC(F)(F)F)cc1)c1cccc2nonc12,-2.4% (inactive)
10,Cc1cc(C)n(CC(C)NCc2c(C(=O)N3CCOCC3)nc3c(C)cccn23)n1 (stereo not given),0.6% (inactive)
11,CSc1nnc(-c2ccncc2)n1CCCN1CCCC1=O,-5.5% (inactive)
12,COc1ccc2c(CN3CCN(S(=O)(=O)c4cccs4)CC3)cc(=O)oc2c1,-1.9% (inactive)
13,CC1=NNC(=O)C1CCC(=O)N/N=C(\C)c1ccc(Cl)cc1 (stereo not given),-1.6% (inactive)
14,CN(C)CCCn1c(N)c(C#N)c2nc(C#N)c(C#N)nc21,42.7% (inactive)
15,O=C(Nc1cccc2ncccc12)C(Cl)(Cl)Cl,-0.7% (inactive)
16,O=C1c2ccccc2S(=O)(=O)N1CC(O)Cn1c2ccccc2c2ccccc21 (stereo not given),-0.7% (inactive)
17,N#Cc1c(N)n(CCOC(=O)c2ccc(Cl)cc2)c2nc3ccccc3nc12,59% (active)
18,CC(=O)Nc1cc2ccc(OC(C)=O)cc2oc1=O,86.5% (active)
19,Cc1ccc(C(=O)Nc2cccc3ncccc23)cc1[N+](=O)[O-],-0.8% (inactive)
20,CCn1c(SCC(=O)N/N=C/c2ccncc2)nc2ccccc21,-0.7% (inactive)
21,CCCCN1C(=O)/C(=C/C=C2/C=Cc3ccccc3N2CC)SC1=S,27.9% (inactive)
22,COc1ccc(/C=N/NS(=O)(=O)c2ccc(NC(C)=O)cc2)cc1,0.8% (inactive)
23,CC(=O)Oc1ccc2c(C)c(CC(C)O)c(=O)oc2c1 (stereo not given),52.3% (active)
24,O=C(Cc1cccc2ccccc12)NNC(=O)Nc1ccc(Cl)cc1,1.3% (inactive)
25,Cc1ccc2nc(NCCCNC(=O)c3cnccn3)c(C#N)cc2c1,21.2% (inactive)
26,CCNc1nc(NCC)nc(N/N=C/c2ccc(O)c(OC)c2)n1,10% (inactive)
27,Cc1ccc(NS(=O)(=O)c2ccc(N/N=C/c3ccccc3OCC(=O)O)c([N+](=O)[O-])c2)c(C)c1,-12.7% (inactive)

row,SMILES,inhibition
1,CCCc1cc(=O)oc2c(C)c(O)c(CN3CCCCC3)cc12,84.1% (active)
2,CCOC(=O)Cc1csc(SCc2cc(=O)oc3cc(O)ccc23)n1,77.8% (active)
3,CCOC(=O)c1c(NC(=S)Nc2ccccc2C)sc2c1CCC2,10.3% (inactive)
4,COc1ccc(Cl)cc1CSc1ncn[nH]1,-0.7% (inactive)
5,Cc1cccn2c(=O)c3cc(C#N)c(=O)n(CCCN4CCOCC4)c3nc12,92.6% (active)
6,COc1ccccc1C1CCN(c2ccc([N+](=O)[O-])cn2)CC1,0.4% (inactive)
7,Fc1ccc(COc2ccc(-c3nnco3)cc2)cc1,-1.3% (inactive)
8,Cc1cc(Nc2ccc(Cl)cc2)nc(N2CCOCC2)n1,0.3% (inactive)
9,CCCc1cc(=O)[nH]c(SCc2cc(=O)oc3c(C)c(C)ccc23)n1,-10.5% (inactive)
10,Cc1nc(C(=O)Nc2ccc(Cl)cc2)sc1C1(C)CC(c2ccccc2)=NO1 (stereo not given),1.9% (inactive)
11,Cc1ccc(-c2nc3ccccc3[nH]c2=O)cc1,1.4% (inactive)
12,CCOc1ccc(C(=O)NCCCN2CCCC2=O)cc1,1% (inactive)
13,NNC(=O)c1oc2nc(-c3ccccc3)cc(-c3ccco3)c2c1N,-57.1% (inactive)
14,COc1ccc2oc(=O)c(C(=O)O)cc2c1,3.3% (inactive)
15,Cc1ccc(-c2cn3cc(C)ccc3n2)cc1,-4.5% (inactive)
16,O=C(Nc1ccc(S(=O)(=O)Nc2nccs2)cc1)c1cc(-c2ccncc2)nc2ccccc12,-7.7% (inactive)
17,O=C(O)/C=C/c1ccc2c(c1)OCCO2,1.9% (inactive)
18,CCCn1c(=NC(C)=O)c(C(=O)OCC)cc2c(=O)n3ccccc3nc21,101% (active)
19,CCN(CC)CCn1c2ccc(Cl)cc2c2nc(C)sc21,0.5% (inactive)
20,CCn1c(=N)c(S(=O)(=O)c2ccc(F)cc2)cc2c(=O)n3ccccc3nc21,10.5% (inactive)
21,CCC(C)(C)NC(=O)C(c1ccc(O)cc1)N(C(=O)Cn1nnc2ccccc21)c1ccc(NC(C)=O)cc1 (stereo not given),0.4% (inactive)
22,Fc1cc(F)c2nc(Nc3nc4c(F)cccc4s3)sc2c1,0.3% (inactive)
23,NC(=O)COc1ccc2c3c(c(=O)oc2c1)CCCCC3,1.7% (inactive)
24,O=C(NCc1ccco1)c1cccn2c(=O)c3c4c(sc3nc12)CCCC4,12.3% (inactive)
25,Nc1nc(NCC2CCCO2)nc(Nc2ccccc2F)c1[N+](=O)[O-] (stereo not given),-3.8% (inactive)
26,NC(=O)c1c(Nc2nc3c(F)cccc3s2)sc2c1CCCC2,117% (active)
27,C=CCNC(=S)NNC(=O)c1cc(Cl)ccc1OC,0.2% (inactive)

row,SMILES,inhibition
1,CCOC(=O)c1ccc(NC(=O)c2nc[nH]c2C(=O)NCc2ccccc2)cc1,19.6% (inactive)
2,CC(C)Cn1c(N)c(C(=O)NCc2cccs2)c2nc3ccccc3nc21,16.3% (inactive)
3,Cn1nnc(NC(=S)NC(=O)c2ccccc2)n1,10.1% (inactive)
4,Cc1cc(C(=O)N2CCC(C(=O)O)CC2)c(C(F)(F)F)o1,0% (inactive)
5,CCCC(=O)N1c2ccccc2NC2=C(C(=O)CCC2)C1c1ccc(F)cc1 (stereo not given),-0.4% (inactive)
6,CCC(=O)Nc1c(S(=O)(=O)c2ccccc2)c2nc3ccccc3nc2n1Cc1ccccc1,78.8% (active)
7,O=C(C[n+]1cc(-c2ccc(Cl)c(Cl)c2)n2c1CCC2)c1cccs1,1.5% (inactive)
8,COC(=O)Cc1cc(=O)oc2c(C)c(O)ccc12,19.3% (inactive)
9,COc1ccc2nc(N3CCCC(O)C3)c(C#N)cc2c1 (stereo not given),81.1% (active)
10,O=C1CSC(=S)N1/N=C/c1ccc(O)c([N+](=O)[O-])c1,26.4% (inactive)
11,COCc1[nH]nc2c1C(C1C=CCCC1)C(C#N)=C(N)O2 (stereo not given),-0.2% (inactive)
12,CCCCN1CCNC1=S,0.1% (inactive)
13,S=C(c1ccc(-c2ccccc2)o1)N1CCCCC1,21% (inactive)
14,CCN(CC)CCCN=C(N)N,2.2% (inactive)
15,Cc1ccc(/C=C(\C#N)C(=O)Nc2cccc3ncccc23)o1,125% (active)
16,CC(/C=C/c1ccco1)=N/NC(=O)C1COc2ccccc2O1 (stereo not given),2.3% (inactive)
17,NC(=O)c1c(NC(=O)CSc2nc(N)cc(=O)[nH]2)sc2c1CCCC2,0.4% (inactive)
18,Fc1cccc(Cl)c1CSc1ccc(-c2ccco2)nn1,40.3% (inactive)
19,COC(=O)Cn1c(=NC(=O)c2cc(OC)c(OC)c(OC)c2)sc2cc(OC)ccc21,-1.4% (inactive)
20,Cc1ccc2c(CSc3nncs3)cc(=O)oc2c1,3.7% (inactive)
21,CCc1cccc2c(C=C(C#N)C#N)cn(CC(=O)N3CCCCC3)c12,91.4% (active)
22,CCC(=O)c1ccc(OCC(=O)Nc2ccc3nc(C)sc3c2)cc1,1.3% (inactive)
23,CC1CCN(c2c(NCc3ccc(C(=O)NCc4ccccc4)cc3)c(=O)c2=O)CC1,0.6% (inactive)
24,CCN(CC)C(=O)Oc1ccc(Br)cc1C(=O)Nc1ccc(F)c(Cl)c1,0.6% (inactive)
